Data reported in ChEMBL document CHEMBL1156073, “Hydroxamic acids as a novel family of serine racemase inhibitors: mechanistic analysis reveals different modes of interaction with the pyridoxal-5'-phosphate cofactor” (J Med Chem, 2009).
Each block holds one compound with its values, some of them ahead of it. The source made the active and inactive calls. The rule behind the calls is not given here.

Experiments:
Serine racemase [1] = target: T1, Serine racemase (Mus musculus, UniProt Q9QZX7); experiment: Inhibition of mouse recombinant serine racemase transfected in bacterial expression system
T1 sequence (Q9QZX7 whole entry): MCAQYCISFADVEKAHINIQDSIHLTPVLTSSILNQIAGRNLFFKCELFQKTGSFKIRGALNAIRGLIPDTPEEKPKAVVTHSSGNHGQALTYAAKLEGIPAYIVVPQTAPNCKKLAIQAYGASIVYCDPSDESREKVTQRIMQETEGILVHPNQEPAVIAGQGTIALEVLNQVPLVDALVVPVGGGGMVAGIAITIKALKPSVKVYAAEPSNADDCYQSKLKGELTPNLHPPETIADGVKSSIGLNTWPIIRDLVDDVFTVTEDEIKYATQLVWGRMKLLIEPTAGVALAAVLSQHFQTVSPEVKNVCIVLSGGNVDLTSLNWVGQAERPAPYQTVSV

[2] = target: T2, L-serine dehydratase/L-threonine deaminase (Rattus norvegicus) (UniProt P09367); experiment: Inhibition of rat SDH expressed in Escherichia coli BL21-RIL assessed as formation of pyruvate at 5 mM in phosphate buffer of pH 8 treated for 15 to 20 mins before addition of substrate by HPLC analysis in presence of 10 uM PLP
T2 sequence (whole entry): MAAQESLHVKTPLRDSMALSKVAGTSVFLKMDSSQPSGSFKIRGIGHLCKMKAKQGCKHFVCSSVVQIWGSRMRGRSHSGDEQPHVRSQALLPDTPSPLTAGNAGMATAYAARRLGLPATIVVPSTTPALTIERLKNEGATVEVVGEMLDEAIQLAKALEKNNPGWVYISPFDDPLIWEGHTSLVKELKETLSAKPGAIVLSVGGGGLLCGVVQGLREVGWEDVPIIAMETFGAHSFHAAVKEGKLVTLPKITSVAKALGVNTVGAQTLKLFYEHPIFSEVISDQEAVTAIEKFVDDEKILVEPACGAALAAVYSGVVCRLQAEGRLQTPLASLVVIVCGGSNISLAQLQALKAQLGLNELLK
In short: (§1)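 Enzyme in 50 mM phosphate buffer pH 8.0 with 10 μM PLP, preincubated with 5 mM inhibitor at room temperature for 15-20 min. Substrate added near KM: alanine racemase 5 mM D-alanine (L-alanine formed); SDH 50 mM L-serine (SDH partially purified, ~50%, from E. coli BL21-RIL); transaminase 5 mM L-aspartic acid plus 5 mM α-ketoglutarate. Products analysed by HPLC.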

[3] = target: T3, Serine racemase (Mus musculus) (UniProt Q9QZX7); experiment: Inhibition of mouse recombinant serine racemase expressed in Escherichia coli MC1061 assessed as formation of D-serine at 5 mM in phosphate buffer of pH 8 treated for 15 to 20 mins before addition of substrate by HPLC analysis in presence of 10 uM PLP
T3 sequence (whole entry): T1 sequence (Q9QZX7 whole entry)

[4] = Binding affinity to pyridoxal-5'-phosphate assessed as formation of syn- and anti-PLP-aldoxime by NMR spectroscopy
In short: (§2)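 Compound and PLP solutions prepared in 100 mM phosphate buffer in D2O, pD held near 8.0; chemical shifts followed by NMR after mixing.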

[5] = target: T4, Alanine racemase (Geobacillus stearothermophilus) (UniProt P10724); experiment: Inhibition of Bacillus stearothermophilus alanine racemase assessed as formation of L-alanine at 5 mM in phosphate buffer of pH 8 treated for 15 to 20 mins before addition of substrate by HPLC analysis in presence of 10 uM PLP; in short: as §1
T4 sequence (whole entry): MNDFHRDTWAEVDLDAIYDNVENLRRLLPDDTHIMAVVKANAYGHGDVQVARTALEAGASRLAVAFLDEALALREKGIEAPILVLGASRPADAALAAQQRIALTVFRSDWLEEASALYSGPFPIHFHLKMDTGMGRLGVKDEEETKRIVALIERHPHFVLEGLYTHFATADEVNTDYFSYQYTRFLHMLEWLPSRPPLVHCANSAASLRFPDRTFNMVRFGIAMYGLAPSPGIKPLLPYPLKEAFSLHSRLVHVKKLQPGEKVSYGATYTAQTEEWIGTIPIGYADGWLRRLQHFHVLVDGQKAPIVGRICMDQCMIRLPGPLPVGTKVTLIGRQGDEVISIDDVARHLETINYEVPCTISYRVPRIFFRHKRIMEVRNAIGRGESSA

[6] = Binding affinity to pyridoxal-5'-phosphate assessed as formation of PLP-aldoxime at 5 mM after 1 hr by UV/vis spectroscopy
In short: (§3)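 PLP and compound solutions in 100 mM phosphate buffer pH 8.0 mixed 1:1, giving 300 μM PLP and 5 mM compound final. Incubated 1 h at room temperature, then absorbance scanned from 310 to 500 nm.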

[7] = target: T3, Serine racemase (Mus musculus); experiment: Inhibition of mouse recombinant serine racemase expressed in Escherichia coli MC1061 assessed as formation of D-serine at 5 mM after 30 mins by HPLC analysis
In short: (§4)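 Mouse SR (E. coli MC1061, arabinose-induced, three-step chromatography, ~90% pure) incubated in pH 8.0 buffer with 10 μM PLP, 1 mM ATP, 1 mM MgCl2, 5 mM DTT. Screening used 5 mM L-serine and 5 mM test compound; IC50 runs varied inhibitor at 5 mM L-serine. 30 min at 37 C, stopped with 0.3 M HClO4; D-serine quantified by HPLC. Duplicate or triplicate runs.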

[8] = Chemical stability assessed as hydrolysis-associated hydroxylamine formation at 0.5 mM after 1 hr in phosphate buffer of pH 8; format: physicochemical; conditions: pH 8, 1 h, 500 µM
In short: (§5)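 Compound at 0.5 mM or 0.05 mM, diluted from fresh 10 mM stocks, held in 100 mM phosphate buffer pH 8.0 or 7.4 at room temperature for 0, 30 or 60 min. Picrylsulfonic acid then added; released hydroxylamine read as absorbance at 494 nm 15 min later.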

[9] = Binding affinity to pyridoxal-5'-phosphate assessed as compound remaining after 12 days by NMR spectroscopy; in short: as §2
[10] = Inhibition of broad-range bacterial transaminase assessed as formation of L-glutamic acid at 5 mM in phosphate buffer of pH 8 treated for 15 to 20 mins before addition of substrate by HPLC analysis in presence of 10 uM PLP; in short: as §1
[11] = Chemical stability assessed as hydrolysis-associated hydroxylamine formation at 0.5 mM after 1 hr in phosphate buffer of pH 7.4; format: physicochemical; conditions: pH 7.4, 1 h, 500 µM; in short: as §5
[12] = target: T5, Serine racemase (Homo sapiens) (UniProt Q9GZT4); experiment: Inhibition of human recombinant serine racemase assessed as formation of D-serine at 5 mM in phosphate buffer of pH 8 treated for 15 to 20 mins before addition of substrate by HPLC analysis in presence of 10 uM PLP
T5 sequence (whole entry): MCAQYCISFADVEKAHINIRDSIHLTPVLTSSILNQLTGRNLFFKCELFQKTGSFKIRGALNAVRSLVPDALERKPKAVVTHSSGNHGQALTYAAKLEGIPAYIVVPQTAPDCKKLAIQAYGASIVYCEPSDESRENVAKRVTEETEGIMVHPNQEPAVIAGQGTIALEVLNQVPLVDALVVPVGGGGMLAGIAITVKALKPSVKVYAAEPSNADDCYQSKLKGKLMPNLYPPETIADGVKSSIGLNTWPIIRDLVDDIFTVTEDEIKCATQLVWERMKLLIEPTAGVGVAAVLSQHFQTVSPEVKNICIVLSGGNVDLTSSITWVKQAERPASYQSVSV
In short: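 Recombinant human SR assayed as for mouse SR: pH 8.0 buffer with 10 μM PLP, 1 mM ATP, 1 mM MgCl2, 5 mM DTT, 5 mM L-serine and 5 mM compound. Incubated 30 min at 37 C, stopped with HClO4; D-serine measured by HPLC.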

[13] = Binding affinity to pyridoxal-5'-phosphate assessed as formation of PLP-aldoxime by ESI-MS analysis
In short: (§6)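 Compound weighed into PLP stock at about 1:1 molar ratio with PLP, with or without 200 mM ammonium sulfate pH 8.0. Mixture diluted 40- to 100-fold in water and analysed by ESI-MS in negative ion mode.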

[14] = Binding affinity to pyridoxal-5'-phosphate assessed as formation of syn- and anti-PLP-aldoxime after 20 hrs by NMR spectroscopy; in short: as §2
[15] = Chemical stability assessed as hydrolysis-associated hydroxylamine formation at 0.05 mM after 1 hr in phosphate buffer of pH 8; format: physicochemical; conditions: pH 8, 1 h, 50 µM; in short: as §5
Serine racemase [16] = target: T1, Serine racemase; experiment: Inhibition of mouse recombinant serine racemase expressed in Escherichia coli MC1061 assessed as formation of D-serine after 30 mins by HPLC analysis; in short: as §4
[17] = Chemical stability assessed as hydrolysis-associated hydroxylamine formation at 0.05 mM after 1 hr in phosphate buffer of pH 7.4; format: physicochemical; conditions: pH 7.4, 1 h, 50 µM; in short: as §5
[18] = Binding affinity to 30 mM pyridoxal-5'-phosphate assessed as formation of PLP-aldimine by ESI-MS analysis
[19] = target: T3, Serine racemase (Mus musculus); experiment: Inhibition of mouse recombinant serine racemase expressed in Escherichia coli MC1061 assessed as formation of D-serine at 5 mM treated for 15 to 20 mins before addition of substrate by HPLC analysis in presence of increasing concentration of PLP
[20] = target: T3, Serine racemase (Mus musculus); experiment: (§7) Inhibition of mouse recombinant serine racemase expressed in Escherichia coli MC1061 assessed as formation of D-serine after 30 mins by Linewaver-burk and Eadie-Hofstee plot analysis
In short: (§8)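 Mouse SR racemization at varied L-serine and inhibitor concentrations, pH 8.0, 10 μM PLP, 30 min at 37 C. End-point HPLC measured D-serine peak area relative to a glycine internal standard, in triplicate. Global nonlinear fit followed by linear transformation.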

[21] = target: T5, Serine racemase (Homo sapiens); experiment: Inhibition of human recombinant serine racemase assessed as formation of D-serine at 5 mM treated for 15 to 20 mins before addition of substrate by HPLC analysis in presence of increasing concentration of PLP
[22] = Binding affinity to pyridoxal-5'-phosphate assessed as PLP-amino acid Schiff base interaction at 5 mM after 1 hr by UV/vis spectroscopy; in short: as §3
[23] = Binding affinity to 4-5 mM pyridoxal-5'-phosphate assessed as formation of PLP-aldimine by ESI-MS analysis; in short: as §6
[24] = Binding affinity to pyridoxal-5'-phosphate assessed as formation of PLP-aldimine by NMR spectroscopy; in short: as §2
[25] = Binding affinity to pyridoxal-5'-phosphate assessed as formation of PLP-aldimine at active site by ESI-MS analysis; in short: as §6
[26] = target: T3, Serine racemase (Mus musculus); experiment: Inhibition of mouse recombinant serine racemase expressed in Escherichia coli MC1061 assessed as formation of D-serine at 5 mM after 30 mins by HPLC analysis in presence of 5 fold molar excess of MgCl2 over compound
Serine racemase [27] = target: T1, Serine racemase; experiment: as §7; in short: as §8

- Ki (Serine racemase [1]): 71 µM
Compound: O=C(O)CC(=O)O [MALONIC ACID]

- inhibition [2]: inactive
- inhibition [3]: inactive
- Activity [4]: inactive
- inhibition [5]: inactive
- Activity [6]: inactive
- inhibition [7]: inactive
- Stability [8]: Stable
- Activity [9]: 20%
- inhibition [10]: inactive
- Stability [11]: Stable
- inhibition [12]: inactive
- Activity [13]: inactive
Compound: O=C(NO)C(=O)NO

- Activity [4]: inactive
- Activity [6]: inactive
- inhibition [7]: inactive
- Stability [8]: Stable
- Activity [14]: inactive
- Stability [11]: Stable
- Activity [13]: inactive
Compound: O=C(CCCCC(=O)NO)NO

- Stability [15]: Unstable
- Activity [6]: Active
- Activity [14]: Active
- IC50 (Serine racemase [16]): 170 µM
- Stability [17]: Unstable
- Activity [13]: Active
Compound: O=C(CCCC(=O)NO)NO [GLUTARODIHYDROXAMIC ACID]

- Activity [18]: Active
Compound: N[C@@H](CO)C(=O)O

- inhibition [19]: inactive
- inhibition [3]: Active
- Activity [4]: Active
- Stability [15]: Unstable
- Activity [6]: Active
- IC50 (Serine racemase [16]): 90 µM
- Ki [20]: 3.6 µM
- Stability [17]: Unstable
- inhibition [21]: inactive
- Activity [13]: Active
Compound: O=C(CCC(=O)NO)NO [SUCCINODIHYDROXAMIC ACID]

- Activity [4]: inactive
- inhibition [7]: inactive
- Stability [8]: Stable
- Activity [14]: inactive
- Stability [11]: Stable
- Activity [13]: inactive
Compound: O=C(CCCCCCC(=O)NO)NO [SUBEROHYDROXAMIC ACID]

- inhibition [7]: inactive
Compound: Nc1ccc(C(=O)NO)cc1

- Activity [18]: Active
Compound: NCC(=O)O

- inhibition [2]: Active
- inhibition [3]: Active
- inhibition [5]: inactive
- Activity [6]: Active
- Activity [22]: Active
- Activity [23]: Active
- inhibition [10]: inactive
- IC50 (Serine racemase [16]): 1300 µM
- Activity [24]: Active
- inhibition [12]: Active
Compound: N[C@@H](CC(=O)NO)C(=O)O

- inhibition [7]: inactive
Compound: O=C(NO)c1ccc([N+](=O)[O-])cc1

- Activity [4]: Active
- Activity [6]: inactive
- inhibition [7]: inactive
- Activity [13]: inactive
Compound: CC(=O)NO

- inhibition [7]: inactive
- Activity [18]: Active
- Activity [25]: inactive
Compound: NC(CO)C(=O)NO (stereo not given)

- Activity [4]: Active
- Activity [6]: inactive
- inhibition [7]: inactive
Compound: O=C(CCCCCCC(=O)Nc1ccccc1)NO

- Ki (Serine racemase [1]): 43 µM
Compound: N[C@@H](C(=O)O)[C@H](O)C(=O)O

- inhibition [19]: inactive
- inhibition [26]: Active
- inhibition [3]: Active
- Activity [4]: Active
- Stability [15]: Unstable
- Activity [6]: Active
- IC50 (Serine racemase [16]): 370 µM
- Ki (Serine racemase [27]): 417 µM
- Stability [17]: Unstable
- inhibition [21]: inactive
- Activity [13]: Active
Compound: O=C(CC(=O)NO)NO [MALONODIHYDROXAMIC ACID]

- inhibition [7]: inactive
- Activity [18]: Active
- Activity [25]: inactive
Compound: NCC(=O)NO

- inhibition [7]: inactive
Compound: O=C(NO)c1ccc(Cl)cc1

- inhibition [7]: inactive
- Activity [18]: Active
- Activity [25]: inactive
Compound: CC(O)C(N)C(=O)NO (stereo not given)
